Measured values taken from ChEMBL document CHEMBL5236607, “Membrane-Active Cyclic Amphiphilic Peptides: Broad-Spectrum Antibacterial Activity Alone and in Combination with Antibiotics” (J Med Chem, 2022).
Activity calls are given as the source filed them. The calls are words filed in the database; no cut-off is given here. Bridge positions count the residues as written; N and C are the ends. Square brackets hold non-standard residues; d marks the D form. Peptide text beside a SMILES is read from it. * marks the point of attachment. X1 = CC[C@H](C)CCCCC(=O)*; Dab = NCC[C@H](N)C(=O)O

Key:
[1] = Therapeutic index, ratio of HC50 for human RBC to MIC for methicillin resistant Staphylococcus aureus ATCC BAA-1556
Method in brief: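 Human RBCs washed in PBS pH 7.4 and mixed 1:1 with two-fold peptide dilutions (4% v/v suspension), 2 h at 37 °C. Hemoglobin in supernatant read at 567 nm against PBS (0%) and 1% Triton X-100 (100%). HC50 is the concentration giving 50% hemolysis. Index is HC50 divided by MIC against MRSA.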

Escherichia coli [2] = assay: Antibacterial activity against Escherichia coli ATCC 25922 after 24 hrs by microbroth dilution method; assay type: functional
Pseudomonas aeruginosa = assay: Antibacterial activity against Pseudomonas aeruginosa ATCC […] after 24 hrs by microbroth dilution method; assay type: functional
Klebsiella pneumoniae = assay: Antibacterial activity against imipenem resistant Klebsiella pneumoniae ATCC BAA-1705 after 24 hrs by microbroth dilution method; assay type: functional
Staphylococcus aureus [3] = assay: Antibacterial activity against methicillin resistant Staphylococcus aureus ATCC BAA-1556 after 24 hrs by microbroth dilution method; assay type: functional
Escherichia coli [4] = assay: Induction of resistance development in Escherichia coli ATCC BAA-2452 assessed as increase in MIC by microtiter plate reader assay; assay type: functional, organism-based
Method in brief: (§1)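 Serial passage resistance assay with 2-fold microdilution MICs in 96-well plates. Each passage takes the well with the highest concentration still permitting growth, adjusts it to 0.5 McFarland, and dilutes it to a final 5 × 10^5 CFU/mL for the next passage. Eighteen passages; MIC recorded at each. Triplicate.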

Staphylococcus aureus [5] = assay: Induction of resistance development in methicillin resistant Staphylococcus aureus ATCC BAA-1556 assessed as increase in MIC by microtiter plate reader assay; assay type: functional, organism-based; method in brief: as §1
Staphylococcus aureus [6] = assay: Induction of resistance development in Staphylococcus aureus ATCC 29213 assessed as increase in MIC by microtiter plate reader assay; assay type: functional, organism-based; method in brief: as §1
Escherichia coli [7] = assay: Induction of resistance development in Escherichia coli ATCC 25922 assessed as increase in MIC by microtiter plate reader assay; assay type: functional, organism-based

Row | SMILES | TI [1] | also measured
1 | N=C(N)NCCC[C@@H]1NC(=O)[C@H](CCCNC(=N)N)NC(=O)[C@H](CCCNC(=N)N)NC(=O)[C@H](CCCNC(=N)N)NC(=O)[C@H](Cc2c[nH]c3ccccc23)NC(=O)[C@H](Cc2c[nH]c3ccccc23)NC(=O)[C@H](Cc2c[nH]c3ccccc23)NC(=O)[C@H](Cc2c[nH]c3ccccc23)NC(=O)[C@H](Cc2c[nH]c3ccccc23)NC(=O)[C@H](Cc2c[nH]c3ccccc23)NC(=O)[C@H](Cc2c[nH]c3ccccc23)NC(=O)[C@H](CCCNC(=N)N)NC(=O)[C@H](CCCNC(=N)N)NC(=O)[C@H](CCCNC(=N)N)NC1=O (cyclo(RRRRRRRWWWWWWW)) | 8.75 | 
2 | N=C(N)NCCC[C@@H]1NC(=O)[C@H](CCCNC(=N)N)NC(=O)[C@H](Cc2c[nH]c3ccccc23)NC(=O)[C@H](Cc2c[nH]c3ccccc23)NC(=O)[C@H](Cc2c[nH]c3ccccc23)NC(=O)[C@H](CCCNC(=N)N)NC1=O (cyclo(WWWRRR)) | 9.69 | 
3 | N=C(N)NCCC[C@@H]1NC(=O)[C@H](CCCNC(=N)N)NC(=O)[C@H](CCCNC(=N)N)NC(=O)[C@H](Cc2c[nH]c3ccccc23)NC(=O)[C@H](Cc2c[nH]c3ccccc23)NC(=O)[C@H](Cc2c[nH]c3ccccc23)NC(=O)[C@H](Cc2c[nH]c3ccccc23)NC(=O)[C@H](Cc2c[nH]c3ccccc23)NC(=O)[C@H](Cc2c[nH]c3ccccc23)NC(=O)[C@H](Cc2c[nH]c3ccccc23)NC(=O)[C@H](CCCNC(=N)N)NC(=O)[C@H](CCCNC(=N)N)NC1=O (cyclo(RRRRRWWWWWWW)) | > 0.45 | MIC (Escherichia coli [2]): > 256 µg/mL; MIC (Pseudomonas aeruginosa): > 256 µg/mL; MIC (Klebsiella pneumoniae): > 256 µg/mL; MIC (Staphylococcus aureus [3]): > 256 µg/mL
4 | N=C(N)NCCC[C@@H]1NC(=O)[C@H](CCCNC(=N)N)NC(=O)[C@H](CCCNC(=N)N)NC(=O)[C@H](CCCNC(=N)N)NC(=O)[C@H](Cc2c[nH]c3ccccc23)NC(=O)[C@H](Cc2c[nH]c3ccccc23)NC(=O)[C@H](Cc2c[nH]c3ccccc23)NC(=O)[C@H](Cc2c[nH]c3ccccc23)NC(=O)[C@H](CCCNC(=N)N)NC(=O)[C@H](CCCNC(=N)N)NC(=O)[C@H](CCCNC(=N)N)NC1=O (cyclo(RRRRRRRWWWW)) | 11.9 | 
5 | N=C(N)NCCC[C@@H]1NC(=O)[C@H](CCCNC(=N)N)NC(=O)[C@H](Cc2c[nH]c3ccccc23)NC(=O)[C@H](Cc2c[nH]c3ccccc23)NC(=O)[C@H](Cc2c[nH]c3ccccc23)NC(=O)[C@H](Cc2c[nH]c3ccccc23)NC(=O)[C@H](CCCNC(=N)N)NC1=O (cyclo(RRRWWWW)) | 13.1 | 
6 | CC[C@H](C)CCCCC(=O)N[C@@H](CCN)C(=O)N[C@H](C(=O)N[C@@H](CCN)C(=O)N[C@H]1CCNC(=O)[C@H]([C@@H](C)O)NC(=O)[C@H](CCN)NC(=O)[C@H](CCN)NC(=O)[C@H](CC(C)C)NC(=O)[C@@H](Cc2ccccc2)NC(=O)[C@H](CCN)NC1=O)[C@@H](C)O (X1-[Dab]T[Dab][Dab][Dab][dF]L[Dab][Dab]T; lactam 4-C) |  | Activity (Escherichia coli [4]): Active; Activity (Staphylococcus aureus [5]): Active; Activity (Staphylococcus aureus [6]): Active; Activity (Escherichia coli [7]): Active
7 | N=C(N)NCCC[C@@H]1NC(=O)[C@H](CCCNC(=N)N)NC(=O)[C@H](CCCNC(=N)N)NC(=O)[C@H](CCCNC(=N)N)NC(=O)[C@H](Cc2c[nH]c3ccccc23)NC(=O)[C@H](Cc2c[nH]c3ccccc23)NC(=O)[C@H](Cc2c[nH]c3ccccc23)NC(=O)[C@H](Cc2c[nH]c3ccccc23)NC(=O)[C@H](Cc2c[nH]c3ccccc23)NC(=O)[C@H](CCCNC(=N)N)NC(=O)[C@H](CCCNC(=N)N)NC(=O)[C@H](CCCNC(=N)N)NC1=O (cyclo(RRRRRRRWWWWW)) | 21.9 | 
8 | N=C(N)NCCC[C@@H]1NC(=O)[C@H](CCCNC(=N)N)NC(=O)[C@H](Cc2c[nH]c3ccccc23)NC(=O)[C@H](Cc2c[nH]c3ccccc23)NC(=O)[C@H](Cc2c[nH]c3ccccc23)NC(=O)[C@H](Cc2c[nH]c3ccccc23)NC(=O)[C@H](Cc2c[nH]c3ccccc23)NC(=O)[C@H](Cc2c[nH]c3ccccc23)NC(=O)[C@H](CCCNC(=N)N)NC1=O | 1.02 | 
9 | N=C(N)NCCC[C@@H]1NC(=O)[C@H](CCCNC(=N)N)NC(=O)[C@H](CCCNC(=N)N)NC(=O)[C@H](Cc2c[nH]c3ccccc23)NC(=O)[C@H](Cc2c[nH]c3ccccc23)NC(=O)[C@H](Cc2c[nH]c3ccccc23)NC(=O)[C@H](Cc2c[nH]c3ccccc23)NC(=O)[C@H](Cc2c[nH]c3ccccc23)NC(=O)[C@H](Cc2c[nH]c3ccccc23)NC(=O)[C@H](CCCNC(=N)N)NC1=O | 0.59 | 
10 | N=C(N)NCCC[C@@H]1NC(=O)[C@H](CCCNC(=N)N)NC(=O)[C@H](CCCNC(=N)N)NC(=O)[C@H](CCCNC(=N)N)NC(=O)[C@H](Cc2c[nH]c3ccccc23)NC(=O)[C@H](Cc2c[nH]c3ccccc23)NC(=O)[C@H](Cc2c[nH]c3ccccc23)NC(=O)[C@H](Cc2c[nH]c3ccccc23)NC(=O)[C@H](Cc2c[nH]c3ccccc23)NC(=O)[C@H](Cc2c[nH]c3ccccc23)NC(=O)[C@H](CCCNC(=N)N)NC(=O)[C@H](CCCNC(=N)N)NC1=O (cyclo(RRRRRRWWWWWW)) | 10.6 | 
11 | N=C(N)NCCC[C@@H]1NC(=O)[C@H](CCCNC(=N)N)NC(=O)[C@H](CCCNC(=N)N)NC(=O)[C@H](Cc2c[nH]c3ccccc23)NC(=O)[C@H](Cc2c[nH]c3ccccc23)NC(=O)[C@H](Cc2c[nH]c3ccccc23)NC(=O)[C@H](Cc2c[nH]c3ccccc23)NC(=O)[C@H](CCCNC(=N)N)NC1=O (cyclo(RRRRWWWW)) | 43.8 | 
12 | N=C(N)NCCC[C@@H]1NC(=O)[C@H](CCCNC(=N)N)NC(=O)[C@H](Cc2c[nH]c3ccccc23)NC(=O)[C@H](Cc2c[nH]c3ccccc23)NC(=O)[C@H](Cc2c[nH]c3ccccc23)NC(=O)[C@H](Cc2c[nH]c3ccccc23)NC(=O)[C@H](Cc2c[nH]c3ccccc23)NC(=O)[C@H](CCCNC(=N)N)NC1=O (cyclo(RRRWWWWW)) | 0.63 | 
13 | N=C(N)NCCC[C@@H]1NC(=O)[C@H](CCCNC(=N)N)NC(=O)[C@H](Cc2c[nH]c3ccccc23)NC(=O)[C@H](Cc2c[nH]c3ccccc23)NC(=O)[C@H](Cc2c[nH]c3ccccc23)NC1=O (cyclo(RRWWW)) | 3.75 | 
14 | N=C(N)NCCC[C@@H]1NC(=O)[C@H](CCCNC(=N)N)NC(=O)[C@H](CCCNC(=N)N)NC(=O)[C@H](Cc2c[nH]c3ccccc23)NC(=O)[C@H](Cc2c[nH]c3ccccc23)NC(=O)[C@H](Cc2c[nH]c3ccccc23)NC(=O)[C@H](Cc2c[nH]c3ccccc23)NC(=O)[C@H](Cc2c[nH]c3ccccc23)NC(=O)[C@H](CCCNC(=N)N)NC(=O)[C@H](CCCNC(=N)N)NC1=O | 57.5 | 
15 | O=C(O)c1cn(C2CC2)c2cc(N3CCNCC3)c(F)cc2c1=O |  | Activity (Escherichia coli [4]): Active; Activity (Staphylococcus aureus [5]): Active; Activity (Staphylococcus aureus [6]): Active
16 | N=C(N)NCCC[C@@H]1NC(=O)[C@H](CCCNC(=N)N)NC(=O)[C@H](Cc2c[nH]c3ccccc23)NC(=O)[C@H](Cc2c[nH]c3ccccc23)NC(=O)[C@H](Cc2c[nH]c3ccccc23)NC(=O)[C@H](Cc2c[nH]c3ccccc23)NC1=O (cyclo(RRWWWW)) | 1.33 | 
17 | N=C(N)NCCC[C@@H]1NC(=O)[C@H](CCCNC(=N)N)NC(=O)[C@H](CCCNC(=N)N)NC(=O)[C@H](Cc2c[nH]c3ccccc23)NC(=O)[C@H](Cc2c[nH]c3ccccc23)NC(=O)[C@H](Cc2c[nH]c3ccccc23)NC(=O)[C@H](Cc2c[nH]c3ccccc23)NC(=O)[C@H](Cc2c[nH]c3ccccc23)NC(=O)[C@H](Cc2c[nH]c3ccccc23)NC(=O)[C@H](Cc2c[nH]c3ccccc23)NC(=O)[C@H](CCCNC(=N)N)NC1=O (cyclo(RRRRWWWWWWW)) | 0.23 | MIC (Pseudomonas aeruginosa): > 256 µg/mL
18 | N=C(N)NCCC[C@@H]1NC(=O)[C@H](CCCNC(=N)N)NC(=O)[C@H](CCCNC(=N)N)NC(=O)[C@H](CCCNC(=N)N)NC(=O)[C@H](Cc2c[nH]c3ccccc23)NC(=O)[C@H](Cc2c[nH]c3ccccc23)NC(=O)[C@H](Cc2c[nH]c3ccccc23)NC(=O)[C@H](Cc2c[nH]c3ccccc23)NC(=O)[C@H](Cc2c[nH]c3ccccc23)NC(=O)[C@H](Cc2c[nH]c3ccccc23)NC(=O)[C@H](CCCNC(=N)N)NC(=O)[C@H](CCCNC(=N)N)NC(=O)[C@H](CCCNC(=N)N)NC1=O (cyclo(RRRRRRRWWWWWW)) | 5.31 | 
19 | N=C(N)NCCC[C@@H]1NC(=O)[C@H](CCCNC(=N)N)NC(=O)[C@H](CCCNC(=N)N)NC(=O)[C@H](Cc2c[nH]c3ccccc23)NC(=O)[C@H](Cc2c[nH]c3ccccc23)NC(=O)[C@H](Cc2c[nH]c3ccccc23)NC(=O)[C@H](Cc2c[nH]c3ccccc23)NC(=O)[C@H](Cc2c[nH]c3ccccc23)NC(=O)[C@H](Cc2c[nH]c3ccccc23)NC(=O)[C@H](CCCNC(=N)N)NC(=O)[C@H](CCCNC(=N)N)NC1=O (cyclo(RRRRRWWWWWW)) | > 0.54 | MIC (Escherichia coli [2]): > 256 µg/mL; MIC (Pseudomonas aeruginosa): > 256 µg/mL; MIC (Klebsiella pneumoniae): > 256 µg/mL; MIC (Staphylococcus aureus [3]): > 256 µg/mL
